# From ChEMBL document CHEMBL2424619, “Small-molecule ligands of methyl-lysine binding proteins: optimization of selectivity for L3MBTL3” (J Med Chem, 2013)
# Key:
# [1] = target: Lysine-specific demethylase 5A (Homo sapiens, UniProt P29375); experiment: Inhibition of JARID1A (unknown origin) after 30 mins by AlphaScreen assay
# In short: (§1)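 AlphaScreen competition with histone peptide. Compounds in 3-fold, 10-point dilutions, top 10 or 30 μM; buffer 20 mM Tris pH 8.0, 25 mM NaCl, 2 mM DTT, 0.05% Tween-20. Protein-peptide mix 30 min RT, then streptavidin donor plus nickel-chelate acceptor beads (GST acceptor beads for GST-tagged PHF23, JARID1A) 30 min RT dark. […] Protein-free His6-biotin peptide counterscreen.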
# TP53-binding protein 1 = TP53-binding protein 1 (Homo sapiens, UniProt Q12888); experiment: Inhibition of 53BP1 (unknown origin) after 30 mins by AlphaScreen assay; in short: as §1
# TP53-binding protein 1, sequence (Q12888 whole entry, the tested form may be a part): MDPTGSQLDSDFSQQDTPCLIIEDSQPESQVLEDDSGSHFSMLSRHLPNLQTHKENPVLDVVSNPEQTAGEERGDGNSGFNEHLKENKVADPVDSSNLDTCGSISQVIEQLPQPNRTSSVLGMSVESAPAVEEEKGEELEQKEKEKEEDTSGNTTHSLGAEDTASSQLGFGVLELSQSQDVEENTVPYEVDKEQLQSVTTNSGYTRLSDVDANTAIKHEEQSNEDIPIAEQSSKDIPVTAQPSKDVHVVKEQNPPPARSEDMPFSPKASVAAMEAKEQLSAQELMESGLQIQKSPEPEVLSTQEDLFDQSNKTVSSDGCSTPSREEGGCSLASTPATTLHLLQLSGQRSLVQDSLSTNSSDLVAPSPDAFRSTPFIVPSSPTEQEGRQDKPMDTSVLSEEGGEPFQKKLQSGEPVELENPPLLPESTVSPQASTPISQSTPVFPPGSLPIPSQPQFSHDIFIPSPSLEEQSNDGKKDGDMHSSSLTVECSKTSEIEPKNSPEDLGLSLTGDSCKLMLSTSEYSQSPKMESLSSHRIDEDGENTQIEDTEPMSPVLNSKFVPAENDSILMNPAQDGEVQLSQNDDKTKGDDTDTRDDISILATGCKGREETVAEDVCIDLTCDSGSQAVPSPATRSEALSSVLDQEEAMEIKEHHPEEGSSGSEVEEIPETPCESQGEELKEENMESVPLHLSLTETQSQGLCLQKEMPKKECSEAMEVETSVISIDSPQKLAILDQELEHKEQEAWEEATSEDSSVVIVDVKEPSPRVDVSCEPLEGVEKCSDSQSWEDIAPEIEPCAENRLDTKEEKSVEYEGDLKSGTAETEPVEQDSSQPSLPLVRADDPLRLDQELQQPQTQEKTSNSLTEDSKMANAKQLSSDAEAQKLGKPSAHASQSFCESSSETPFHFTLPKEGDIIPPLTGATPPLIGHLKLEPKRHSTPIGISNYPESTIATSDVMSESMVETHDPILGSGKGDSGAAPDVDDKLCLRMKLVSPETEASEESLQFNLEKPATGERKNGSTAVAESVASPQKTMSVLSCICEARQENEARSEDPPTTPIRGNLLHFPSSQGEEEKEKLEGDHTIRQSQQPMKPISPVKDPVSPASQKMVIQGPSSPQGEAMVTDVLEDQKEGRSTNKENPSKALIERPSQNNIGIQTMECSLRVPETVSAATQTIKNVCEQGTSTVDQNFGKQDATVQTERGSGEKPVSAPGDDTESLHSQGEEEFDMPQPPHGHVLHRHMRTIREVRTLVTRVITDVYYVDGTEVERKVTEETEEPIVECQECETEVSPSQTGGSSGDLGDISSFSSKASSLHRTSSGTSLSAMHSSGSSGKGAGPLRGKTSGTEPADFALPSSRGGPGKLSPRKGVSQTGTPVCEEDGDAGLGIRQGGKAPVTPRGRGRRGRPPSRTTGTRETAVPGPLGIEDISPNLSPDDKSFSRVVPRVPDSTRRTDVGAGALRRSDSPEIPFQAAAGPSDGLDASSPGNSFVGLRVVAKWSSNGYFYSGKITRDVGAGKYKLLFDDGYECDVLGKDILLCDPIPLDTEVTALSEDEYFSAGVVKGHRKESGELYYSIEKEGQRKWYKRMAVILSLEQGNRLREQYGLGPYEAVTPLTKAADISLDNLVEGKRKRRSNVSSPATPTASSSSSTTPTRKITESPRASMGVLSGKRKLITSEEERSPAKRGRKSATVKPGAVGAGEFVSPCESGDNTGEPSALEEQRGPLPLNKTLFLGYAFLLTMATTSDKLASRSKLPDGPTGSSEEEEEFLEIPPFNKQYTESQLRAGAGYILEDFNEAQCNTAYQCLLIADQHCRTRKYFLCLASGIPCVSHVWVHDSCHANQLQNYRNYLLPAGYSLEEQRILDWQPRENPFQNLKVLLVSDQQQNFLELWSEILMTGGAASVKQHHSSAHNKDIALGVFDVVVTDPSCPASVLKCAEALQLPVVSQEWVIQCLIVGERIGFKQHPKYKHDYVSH
# [2] = target: T1, Scm-like with four MBT domains protein 1 (Homo sapiens, UniProt Q9UHJ3); experiment: Inhibition of SFMBT1 (unknown origin) after 30 mins by AlphaScreen assay; in short: as §1
# T1 sequence (Q9UHJ3 whole entry): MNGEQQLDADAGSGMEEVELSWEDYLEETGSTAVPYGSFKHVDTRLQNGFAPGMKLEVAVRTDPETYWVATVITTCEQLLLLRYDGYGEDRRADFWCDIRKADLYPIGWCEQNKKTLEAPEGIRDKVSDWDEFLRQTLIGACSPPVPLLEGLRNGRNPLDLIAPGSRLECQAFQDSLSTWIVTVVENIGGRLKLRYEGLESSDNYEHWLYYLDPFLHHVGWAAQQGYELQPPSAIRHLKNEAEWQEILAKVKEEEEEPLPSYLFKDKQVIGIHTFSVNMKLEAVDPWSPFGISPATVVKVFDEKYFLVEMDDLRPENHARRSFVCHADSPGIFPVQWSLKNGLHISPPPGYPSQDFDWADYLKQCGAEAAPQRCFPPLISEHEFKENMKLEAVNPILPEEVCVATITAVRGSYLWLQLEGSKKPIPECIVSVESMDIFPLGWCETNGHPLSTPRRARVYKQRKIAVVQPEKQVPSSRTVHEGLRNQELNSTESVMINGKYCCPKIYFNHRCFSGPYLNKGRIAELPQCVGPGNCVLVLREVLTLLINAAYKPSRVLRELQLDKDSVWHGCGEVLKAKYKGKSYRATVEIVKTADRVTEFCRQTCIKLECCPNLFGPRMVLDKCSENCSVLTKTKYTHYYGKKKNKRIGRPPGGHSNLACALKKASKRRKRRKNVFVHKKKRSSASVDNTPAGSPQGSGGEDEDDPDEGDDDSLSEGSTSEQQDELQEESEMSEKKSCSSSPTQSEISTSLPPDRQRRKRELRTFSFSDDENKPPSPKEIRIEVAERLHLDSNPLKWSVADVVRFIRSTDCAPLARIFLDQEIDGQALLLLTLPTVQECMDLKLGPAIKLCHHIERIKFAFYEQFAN
# [3] = target: T2, Lethal(3)malignant brain tumor-like protein 3 (Homo sapiens, UniProt Q96JM7); experiment: Inhibition of L3MBTL3 (unknown origin) using H4K20me2 as substrate after 30 mins by LNCE-TR-FRET assay
# T2 sequence (Q96JM7 whole entry): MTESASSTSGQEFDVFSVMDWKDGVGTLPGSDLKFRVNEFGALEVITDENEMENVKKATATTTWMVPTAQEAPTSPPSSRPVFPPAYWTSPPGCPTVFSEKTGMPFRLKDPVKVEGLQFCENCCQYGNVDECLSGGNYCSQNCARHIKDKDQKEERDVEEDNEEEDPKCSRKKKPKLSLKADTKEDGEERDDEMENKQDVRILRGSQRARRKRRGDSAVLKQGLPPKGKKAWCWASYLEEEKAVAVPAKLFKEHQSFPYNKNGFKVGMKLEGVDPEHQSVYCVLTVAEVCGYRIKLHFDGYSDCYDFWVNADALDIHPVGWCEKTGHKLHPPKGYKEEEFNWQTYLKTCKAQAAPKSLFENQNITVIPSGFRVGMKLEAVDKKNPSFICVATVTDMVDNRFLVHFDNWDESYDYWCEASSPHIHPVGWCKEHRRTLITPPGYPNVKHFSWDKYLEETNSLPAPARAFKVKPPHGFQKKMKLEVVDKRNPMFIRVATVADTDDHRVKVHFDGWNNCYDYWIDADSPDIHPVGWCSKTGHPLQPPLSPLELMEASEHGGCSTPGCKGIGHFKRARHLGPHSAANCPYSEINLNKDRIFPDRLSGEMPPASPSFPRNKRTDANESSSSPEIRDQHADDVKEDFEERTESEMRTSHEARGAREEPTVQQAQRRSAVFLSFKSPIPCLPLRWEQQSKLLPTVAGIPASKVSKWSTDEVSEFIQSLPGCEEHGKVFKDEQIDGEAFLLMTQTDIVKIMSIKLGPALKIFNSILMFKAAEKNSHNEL
# Lysine-specific demethylase 5A, sequence (P29375 whole entry): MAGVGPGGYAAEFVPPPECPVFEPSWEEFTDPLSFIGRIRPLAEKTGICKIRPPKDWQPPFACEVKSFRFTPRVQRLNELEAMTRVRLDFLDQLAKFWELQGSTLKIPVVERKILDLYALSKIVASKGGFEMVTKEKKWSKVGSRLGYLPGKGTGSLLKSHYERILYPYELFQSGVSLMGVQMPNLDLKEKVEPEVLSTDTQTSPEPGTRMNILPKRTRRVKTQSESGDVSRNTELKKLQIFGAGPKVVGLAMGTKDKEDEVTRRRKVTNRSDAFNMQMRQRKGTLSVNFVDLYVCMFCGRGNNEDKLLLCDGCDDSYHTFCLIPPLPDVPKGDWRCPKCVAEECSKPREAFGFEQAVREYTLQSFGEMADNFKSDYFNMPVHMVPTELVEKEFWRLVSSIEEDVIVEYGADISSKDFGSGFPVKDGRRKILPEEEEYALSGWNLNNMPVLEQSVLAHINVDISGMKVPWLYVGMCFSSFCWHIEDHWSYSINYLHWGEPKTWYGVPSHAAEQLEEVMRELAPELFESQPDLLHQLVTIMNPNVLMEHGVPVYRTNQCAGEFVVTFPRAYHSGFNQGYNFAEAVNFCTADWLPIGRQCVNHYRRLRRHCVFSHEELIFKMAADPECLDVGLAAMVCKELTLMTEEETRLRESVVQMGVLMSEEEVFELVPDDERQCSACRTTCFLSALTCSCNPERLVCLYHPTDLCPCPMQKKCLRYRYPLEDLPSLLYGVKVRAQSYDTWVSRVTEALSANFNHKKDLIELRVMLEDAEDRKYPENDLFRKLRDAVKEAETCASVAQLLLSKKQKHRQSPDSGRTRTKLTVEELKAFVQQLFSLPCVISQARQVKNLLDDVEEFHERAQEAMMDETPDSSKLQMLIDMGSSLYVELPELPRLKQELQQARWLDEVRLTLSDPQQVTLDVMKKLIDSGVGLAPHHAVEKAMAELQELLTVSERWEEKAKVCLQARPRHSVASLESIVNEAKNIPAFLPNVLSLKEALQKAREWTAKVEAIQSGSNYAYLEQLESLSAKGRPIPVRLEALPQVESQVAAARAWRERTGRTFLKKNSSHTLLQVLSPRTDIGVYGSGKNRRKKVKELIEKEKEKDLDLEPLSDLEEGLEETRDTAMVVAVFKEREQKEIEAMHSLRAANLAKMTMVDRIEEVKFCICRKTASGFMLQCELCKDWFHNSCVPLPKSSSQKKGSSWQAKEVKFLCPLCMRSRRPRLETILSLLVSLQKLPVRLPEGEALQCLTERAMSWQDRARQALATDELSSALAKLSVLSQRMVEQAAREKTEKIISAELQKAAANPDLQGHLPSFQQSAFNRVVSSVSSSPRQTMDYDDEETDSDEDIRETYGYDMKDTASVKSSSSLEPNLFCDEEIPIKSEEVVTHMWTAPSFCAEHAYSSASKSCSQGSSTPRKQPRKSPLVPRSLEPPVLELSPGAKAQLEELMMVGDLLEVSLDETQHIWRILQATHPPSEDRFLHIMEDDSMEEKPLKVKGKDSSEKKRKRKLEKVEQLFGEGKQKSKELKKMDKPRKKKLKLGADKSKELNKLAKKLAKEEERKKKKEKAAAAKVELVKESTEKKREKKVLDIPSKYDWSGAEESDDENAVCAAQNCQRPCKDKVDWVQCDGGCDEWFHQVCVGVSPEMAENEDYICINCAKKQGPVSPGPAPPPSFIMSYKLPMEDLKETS
IC50 [1] [µM],IC50 (TP53-binding protein 1) [µM],IC50 [2] [µM],SMILES,IC50 [3] [µM]
> 10,> 10,> 10,O=C(c1ccc(C(=O)N2CCC(N3CCCC3)CC2)c(Br)c1)N1CCC(N2CCCC2)CC1,0.074
> 10,> 10,> 10,O=C(c1ccc(C(=O)N2CCC(N3CCCC3)CC2)c([N+](=O)[O-])c1)N1CCC(N2CCCC2)CC1,0.088
> 10,> 10,> 10,O=C(c1ccc(C(=O)N2CCC(C3CCCN3)CC2)cc1)N1CCC(C2CCCN2)CC1 (stereo unspecified),0.8
> 10,> 10,> 10,O=C(c1ccc(C(=O)N2CCC3(CCNC3)C2)cc1)N1CCC(N2CCCC2)CC1 (stereo unspecified),2.2
> 10,> 10,> 10,O=C(c1ccc(C(=O)N2CCC3(CCNC3)CC2)cc1)N1CCC(N2CCCC2)CC1,0.62
> 10,> 10,> 10,O=C(c1ccc(C(=O)N2CCC(N3CCCC3)CC2)c(Cc2ccccc2)c1)N1CCC(N2CCCC2)CC1,0.051
> 10,> 10,> 10,CCN1Cc2ccc(NC(=O)c3ccc(C(=O)N4CCC(N5CCCC5)CC4)cc3)cc2C1,0.35
> 10,4.7,> 10,O=C(c1ccccc1C(=O)N1CCC(N2CCCC2)CC1)N1CCC(N2CCCC2)CC1,0.35
> 10,> 10,> 10,O=C(c1ccc(C(=O)N2CCC(N3CCCC3)CC2)o1)N1CCC(N2CCCC2)CC1,0.31
> 10,8.7,> 10,O=C(c1ccc(C(=O)N2CCC(N3CCCC3)CC2)c(NCc2ccccc2)c1)N1CCC(N2CCCC2)CC1,0.05
> 10,> 10,> 10,O=C(c1cncc(Br)c1)N1CCC(N2CCCC2)CC1,4.7
> 10,> 10,> 10,O=C(c1ccc(C(=O)N2CCC(N3CCCC3)CC2)c(-c2ccccc2)c1)N1CCC(N2CCCC2)CC1,0.061
> 10,> 10,> 10,O=C(c1ccc(C(=O)N2CC3CCC(C2)C3N2CCCC2)cc1)N1CC2CCC(C1)C2N1CCCC1 (stereo unspecified),0.28
> 10,> 10,> 10,O=C(c1ccc2cc(C(=O)N3CCC(N4CCCC4)CC3)ccc2c1)N1CCC(N2CCCC2)CC1,0.45
> 10,> 10,> 10,O=C(c1ccc(C(=O)N2CCC(N3CCCC3)CC2)cc1)N1CCC(C2CCCN2)CC1 (stereo unspecified),0.092
> 10,> 10,> 10,CN(C)C1CCN(C(=O)c2ccc(C(=O)N3CCC(N4CCCC4)CC3)cc2)CC1,0.18
> 10,> 10,> 10,O=C(c1ccc(C(=O)N2CCC(N3CCCC3)CC2)c(Oc2ccccc2)c1)N1CCC(N2CCCC2)CC1,0.053
> 10,> 10,> 10,O=C(c1ccc(C(=O)N2CCC(N3CCCC3)CC2)cc1)N1CCCC(N2CCCC2)CC1 (stereo unspecified),0.074
> 10,7.9,> 10,O=C(c1ccc(C(=O)N2CCC(N3CCCC3)CC2)c(C(=O)N2CCC(N3CCCC3)CC2)c1)N1CCC(N2CCCC2)CC1,0.11
> 10,> 10,> 10,O=C(c1ccc(C(=O)N2CC3(CCNC3)C2)cc1)N1CCC(N2CCCC2)CC1,2.7

IC50 [1] [µM],IC50 (TP53-binding protein 1) [µM],IC50 [2] [µM],SMILES,IC50 [3] [µM]
> 10,> 10,> 10,O=C(NCCCN1CCCC1)c1ccc(C(=O)N2CCC(N3CCCC3)CC2)cc1,0.34
> 10,> 10,> 10,O=C(c1ccc(C(=O)N2CC3CCC(C2)C3N2CCCC2)cc1)N1CCC(N2CCCC2)CC1 (stereo unspecified),0.092
> 10,> 10,> 10,CN1CCC(N2CCN(C(=O)c3ccc(C(=O)N4CCC(N5CCCC5)CC4)cc3)CC2)CC1,0.77
> 10,> 10,> 10,C[N+]1(C2CCN(C(=O)c3ccc(C(=O)N4CCC(N5CCCC5)CC4)cc3)CC2)CCCC1,0.081
> 10,7.4,> 10,O=C(c1ccc(N2CCC(N3CCCC3)CC2)cc1)N1CCC(N2CCCC2)CC1,0.15
> 10,> 10,> 10,CN1CCN2CC(NC(=O)c3ccc(C(=O)N4CCC(N5CCCC5)CC4)cc3)CC2C1 (stereo unspecified),4.5
> 10,3.5,> 10,CCN1Cc2ccc(NC(=O)c3ccc(C(=O)N4CCC(C5CCCN5)CC4)cc3Nc3ccccc3)cc2C1 (stereo unspecified),0.16
> 10,> 10,> 10,O=C(c1ccc(C(=O)N2CCC(N3CCCC3)CC2)cc1)N1CCC(C2CCCCC2)CC1,1.6
> 10,> 10,> 10,O=C(c1ccc(C(=O)N2CCCC(N3CCCC3)CC2)cc1)N1CCCC(N2CCCC2)CC1 (stereo unspecified),0.11
> 10,> 10,> 10,CN(C)C1CCN(C(=O)c2ccc(C(=O)N3CCC(N(C)C)CC3)cc2)CC1,8
> 10,> 10,> 10,Nc1cc(C(=O)N2CCC(N3CCCC3)CC2)ccc1C(=O)N1CCC(N2CCCC2)CC1,0.22
> 10,> 10,> 10,CCN1Cc2ccc(NC(=O)c3ccc(C(=O)N4CC5CCC(C4)C5N4CCCC4)cc3)cc2C1 (stereo unspecified),0.15
> 10,> 10,> 10,O=C(c1ccc(C(=O)N2CCC(N3CCCC3)C2)cc1)N1CCC(N2CCCC2)CC1 (stereo unspecified),0.22
> 10,> 10,> 10,O=C(c1ccc(S(=O)(=O)N2CCC(N3CCCC3)CC2)cc1)N1CCC(N2CCCC2)CC1,0.097
> 10,> 10,> 10,O=C(c1ccc(C(=O)N2CCC(N3CCCC3)CC2)cc1)N1CCC(C2CCNCC2)CC1,0.8
> 10,> 10,> 10,O=C(c1c(F)c(F)c(C(=O)N2CCC(N3CCCC3)CC2)c(F)c1F)N1CCC(N2CCCC2)CC1,0.13
> 10,> 10,> 10,O=C(c1ccc(C(=O)N2CCC(N3CCCC3)CC2)s1)N1CCC(N2CCCC2)CC1,0.068
> 10,> 10,> 10,CC(C1CCN(C(=O)c2ccc(C(=O)N3CCC(N4CCCC4)CC3)cc2)CC1)N1CCN(C)CC1 (stereo unspecified),0.25
> 10,> 10,> 10,O=C(c1ccc(CN2CCC(N3CCCC3)CC2)cc1)N1CCC(N2CCCC2)CC1,0.13
